Rows were chosen to be rich in hits. Some 4.8% of all compounds tested hit in one or more screens of this group.
GRIN3A LBD mod = modulates the human NR3A ligand-binding domain | NR3A LBD differential scanning fluorimetry, Tm shift; 0% = protein alone, 100% = glycine-bound protein | actives 2.5% (n = 340,000) | Tm shift relative to glycine control, % at 25 µM;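 active = melting temperature shift of at least 10% of the positive control shift, at one fixed dose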
pPAFAH inh = inhibitors of human plasma PAF acetylhydrolase (pPAFAH); actives 1.5% (n = 330,000); inhibition, % at 3.39 µM; recombinant pPAFAH, FP-rhodamine probe fluorescence polarization;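 active = inhibition above the mean inhibition across the screen plus 3 SD, cut at about 25% in these data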;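 also: inhibitors block binding of the rhodamine activity-based probe so polarization drops; 0% = enzyme with DMSO and 100% = wells lacking pPAFAH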
Target sequence (Q13093 whole entry, looked up): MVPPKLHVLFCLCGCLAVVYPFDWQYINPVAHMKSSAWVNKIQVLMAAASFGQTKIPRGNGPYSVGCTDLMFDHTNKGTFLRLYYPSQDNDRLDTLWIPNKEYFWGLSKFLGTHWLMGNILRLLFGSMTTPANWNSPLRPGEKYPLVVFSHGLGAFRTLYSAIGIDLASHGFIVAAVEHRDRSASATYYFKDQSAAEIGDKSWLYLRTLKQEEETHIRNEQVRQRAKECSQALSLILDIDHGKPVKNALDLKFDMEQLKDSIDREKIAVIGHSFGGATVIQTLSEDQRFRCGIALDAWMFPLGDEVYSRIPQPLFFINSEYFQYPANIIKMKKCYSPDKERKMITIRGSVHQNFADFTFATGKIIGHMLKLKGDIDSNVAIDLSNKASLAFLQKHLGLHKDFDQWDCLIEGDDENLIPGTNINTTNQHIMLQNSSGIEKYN
UCH37 inh = blocks the human deubiquitinase UCH37; purified proteasome/UCH37, Ub-AMC cleavage fluorescence; inhibition, % (concentration not given with the values); AID 588478; actives 0.33% (n = 330,000); Q9Y5K5;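 active = mean inhibition over replicate wells above about 20%, limit read from the data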;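 also: 0% = compound-free wells with enzyme and 100% = wells lacking proteasome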
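Assay system: Proteasome-bound UCH37. Buffer or medium: pH 7.4 Tris-HCl (50 mM) with ovalbumin, ATP-MgCl2, DTT. Incubation: 30 min preincubation with enzyme, 25 min cleavage at room temperature. Measured by: fluorescence, ex 355 nm, em 460 nm. Read-out basis: percent inhibition. Control set: wells without proteasome as full block, compound-free enzyme plus substrate as uninhibited.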
PAFAH1B3 inh = PAFAH1B3 (human) inhibition. Q15102. recombinant PAFAH1B3, FP-rhodamine probe, fluorescence polarization. inhibition, % at 3.39 µM. actives 0.28% (n = 340,000);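 active = inhibition above the screen-wide average of all tested compounds plus 3 SD, cut at about 25% in these data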;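 also: 0% = enzyme with DMSO only and 100% = wells lacking PAFAH1B3 protein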
Target sequence (Q15102 whole entry, looked up): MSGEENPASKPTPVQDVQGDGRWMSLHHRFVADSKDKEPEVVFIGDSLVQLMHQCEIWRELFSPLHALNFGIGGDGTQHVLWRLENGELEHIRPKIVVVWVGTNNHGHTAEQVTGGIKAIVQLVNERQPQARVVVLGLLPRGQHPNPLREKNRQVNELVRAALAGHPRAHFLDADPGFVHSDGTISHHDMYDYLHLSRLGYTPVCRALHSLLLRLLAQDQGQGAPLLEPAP
PAFAH1B2 FP inh = blocks human PAF acetylhydrolase 1b catalytic subunit 2; actives 1.2% (n = 340,000); recombinant PAFAH1B2, FP-rhodamine activity probe, fluorescence polarization; inhibition, % at 3.39 µM; P68402;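 active = inhibition above the mean of all tested compounds plus 3 SD, cut at about 24% in these data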;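 also: 0% = enzyme with DMSO and 100% = wells lacking PAFAH1B2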
PAFAH2 FP inh = inhibitors of human PAFAH2. actives 0.99% (n = 340,000). Q99487. AID 492956. inhibition, % at 3.39 µM. recombinant PAFAH2, FP-rhodamine activity probe, fluorescence polarization;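 active = inhibition above the mean over all tested compounds plus 3 SD, cut at about 30% in these data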;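 also: inhibitors block probe labeling of enzyme so polarization drops; 0% = enzyme with DMSO and 100% = wells lacking PAFAH2 protein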
Active calls of the source: *; nt = not tested or not shown.

SMILES	GRIN3A LBD mod	pPAFAH inh	UCH37 inh	PAFAH1B3 inh	PAFAH1B2 FP inh	PAFAH2 FP inh
COc1ccc(C(=O)Oc2c(CN3CCOCC3)cc(Cl)c3cccnc23)cc1	-1.9	3.5	-3.4	10.2	-0.8	1.8
O=S(=O)(NCc1ccccc1)c1ccc(Br)s1	-1.4	nt	0.8	-4.3	17.0	-3.8
CCOC(=O)C1=C(CSc2nc3c(cc2C#N)CN(C)CC3)OC(N)=C(C#N)C1c1ccc(Cl)cc1 (centres undefined)	-5.1	29.0*	-18.2	9.3	3.0	4.3
Cc1nc(N=C(N)NC(=O)c2ccccc2)nc2ccccc12	nt	nt	-22.0	nt	nt	nt
CCN=C(NN=Cc1ccc([N+](=O)[O-])cc1)SC	nt	nt	3.5	nt	nt	nt
COc1ccc(C2C(C#N)=C(N)Oc3c2ccc2cccnc32)cc1OC (centres undefined)	-0.9	9.7	2.4	1.0	3.6	3.8
O=c1[nH]c2c(s1)C(c1ccccc1)C1C3CCC(C3)C1S2 (centres undefined)	-0.2	11.8	2.1	8.5	40.7*	-1.2
O=C(NN=Cc1cccnc1)/C(=C\c1cccs1)NC(=O)c1ccccc1	nt	nt	15.2	nt	nt	nt
Oc1ccc(-c2cn3c(n2)SCC3)cc1	36.7*	0.6	0.7	6.8	2.3	16.4
Cc1cc(C)nc(N=c2ssnc2Cl)c1	nt	nt	1.6	nt	nt	nt
COc1ccc(C=NNc2cc(C)nc(N3CCOCC3)n2)cc1OC	nt	nt	8.8	nt	nt	nt
C[C@H](CO)N1C[C@H](C)[C@H](CN(C)Cc2ccc(-c3ccccc3)cc2)Oc2ccc(NS(=O)(=O)c3ccccc3)cc2CC1=O	-3.7	34.0*	2.6	-1.1	4.5	-0.3
O=C(Nc1ccccc1)Nc1ccc(Br)cc1F	11.6*	0.1	3.2	0.5	3.2	1.6
COc1cc(Nc2c3ccccc3nc3ccccc23)cc(OC)c1OC	-9.1	6.2	-16.2	6.8	6.5	3.2
Cc1ccc(-c2c(C(=O)NN=Cc3c[nH]c4ccccc34)nnn2-c2nonc2N)cc1	nt	nt	-48.1	nt	nt	nt
COC(=O)[C@@H]1CC[C@H](C)[C@@H](c2ccc(C)cc2)N1C(=O)c1ccc(C=NOC[C@@H](O)[C@H]2O[C@@H]3OC(C)(C)O[C@@H]3[C@H]2O)cc1	nt	nt	3.0	nt	nt	nt
Nc1nonc1-n1nnc(C(=O)N/N=C/c2cccs2)c1CSc1ccccc1	37.1*	1.1	nt	0.7	2.0	-6.8
COc1ccc(C(=O)NNC(=O)C2CCN(S(=O)(=O)c3ccc(C)cc3)CC2)cc1	-2.7	1.0	3.7	1.3	12.0	-3.5
Oc1cccc2c(NC(=S)Nc3ccc(OC(F)F)cc3)cccc12	11.0*	8.8	1.3	2.3	0.3	-0.6
Cc1ccc(C=Nc2sc(Cc3ccccc3)c(C)c2C(N)=O)o1	nt	nt	-19.3	nt	nt	nt
CON=CCC(=O)Nc1ccc(F)cc1	nt	nt	2.0	nt	nt	nt
CC1CCN(C(=O)COC(=O)Cc2ccc(Br)cc2)CC1	-3.2	28.5*	2.9	5.5	11.3	0.7
CCNC(=S)Nc1cc2oc3ccccc3c2cc1OC	7.3	6.9	-15.1	-3.3	2.4	7.0
Cc1cc(C)nc(N=C(NC(=O)Nc2cccc(Cl)c2)Nc2ccccc2)n1	nt	nt	-0.6	nt	nt	nt
COc1ccc(C=NNC(=O)Cc2ccc(Cl)cc2)cc1OC	nt	nt	34.8*	nt	nt	nt
SMILES	GRIN3A LBD mod	pPAFAH inh	UCH37 inh	PAFAH1B3 inh	PAFAH1B2 FP inh	PAFAH2 FP inh
COc1ccc2c(-c3ccccc3)cc(SCC(=O)NC(N)=O)nc2c1	1.5	7.1	-5.1	3.4	2.4	-6.0
Nc1ccc(-c2nc3ccc([N+](=O)[O-])cc3[nH]2)cc1	25.4*	8.7	7.7	2.9	3.0	-3.7
CC(=O)Nc1ccc2nc(NC(=O)COc3cccc(C)c3)sc2c1	11.0*	6.0	3.1	6.2	0.7	6.7
Cc1cc(=O)[nH]c2ccc(S(=O)(=O)Nc3ccccc3)cc12	0.1	26.1*	0.6	6.9	5.3	6.1
CCOC(=O)c1sc(NC(=O)c2cccc(S(=O)(=O)N3CCc4ccccc43)c2)c(C#N)c1C	21.3*	14.5	0.7	3.9	-2.1	6.2
C=C(C)COc1ccc(-c2[nH]ncc2-c2ccccc2)c(O)c1	2.2	14.8	-4.0	16.6	0.8	7.5
Cc1onc(-c2ccccc2Cl)c1C(O)c1ccc(F)cc1 (centres undefined)	-1.1	-3.3	1.2	-0.5	4.1	-0.5
COc1ccc(C(=O)Nc2cccc(-c3cc4ccccc4oc3=O)c2)cc1[N+](=O)[O-]	11.2*	8.4	5.3	-19.9	-11.4	-5.7
Cc1ccc(N2C(=O)CC(Sc3nc4ccccc4o3)C2=O)cc1Cl (centres undefined)	-4.3	-3.0	0.6	2.5	30.0*	-3.4
CCN(CC)CCC(c1ccc2c(c1)OCO2)c1c(OC)cc(OC)c2ccc(=O)oc12 (centres undefined)	-0.8	2.1	-2.0	-0.4	0.8	0.8
O=C(CSc1nc2[nH]ncc2c(=O)[nH]1)Nc1ccccc1F	14.1*	3.5	5.2	14.7	-0.1	0.0
Cc1nn(-c2ccccc2Cl)c(Cl)c1/C=N/Nc1cccc(C(=O)O)c1	10.2*	-4.2	nt	3.8	0.5	14.4
Cc1cccc(Nc2nnc(SC/C(O)=C(\C#N)c3nc4ccccc4[nH]3)s2)c1	10.4*	24.8*	-10.8	16.0	19.7	-12.5
Cc1ccc(CSc2ccc(-c3cccs3)nn2)cc1	14.1*	4.7	4.2	3.6	3.3	-1.5
COc1ccccc1/C=C/C=NNC(=O)c1cc(-c2ccc(C)o2)[nH]n1	nt	nt	3.2	nt	nt	nt
CN(C)S(=O)(=O)c1cccc(NC(=O)COC(=O)c2ccc3ccccc3n2)c1	3.9	18.7	-0.6	6.2	7.7	-6.5
COc1ccc(NC(=S)Nc2ccc(N)c([N+](=O)[O-])c2)cc1	12.2*	2.9	3.5	6.2	2.6	9.6
Cc1cc(O)c(Sc2ncn[nH]2)cc1NS(=O)(=O)c1ccc(Cl)cc1	1.1	1.6	3.1	-1.3	1.6	-4.2
O=C(CNC(=O)Cc1ccccc1)NCC(=O)OCC(=O)c1cccc2ccccc12	12.4*	23.0	4.7	-0.1	0.1	0.1
CC(/C=C/c1ccc(N(C)C)cc1)=N/N=C1/NC(=O)CC(C(=O)Nc2ccc(Cl)cc2)S1 (centres undefined)	27.2*	23.1	0.2	10.8	3.7	-0.9
CN(C)CCN(C(=O)c1ccc(C(=O)c2ccccc2)cc1)c1nc2cc3c(cc2s1)OCCO3	-0.3	-7.5	0.8	5.9	1.1	3.3
O=C(CSc1nnc(SCc2ccccc2Cl)s1)N/N=C/c1c[nH]c2ccccc12	26.1*	3.9	nt	4.3	1.4	0.7
CCC(=O)c1ccc(OCc2ccccc2)c(OC)c1	11.1*	8.1	-0.8	1.8	1.9	4.4
COc1cc2c(cc1NC(=S)Nc1ccccc1C)oc1ccccc12	0.2	4.8	-8.2	1.3	3.6	1.1
Nc1nonc1-n1nnc(C(=O)NN=Cc2ccc(OCc3ccc(F)cc3)cc2)c1COc1ccccc1	nt	nt	-18.2	nt	nt	nt
SMILES	GRIN3A LBD mod	pPAFAH inh	UCH37 inh	PAFAH1B3 inh	PAFAH1B2 FP inh	PAFAH2 FP inh
O=C(Nc1ccc(N2CCOCC2)c(Cl)c1)c1ccccc1Cl	18.9*	3.5	2.0	0.5	1.3	4.4
O=C1C(c2ccccc2)NC(=S)N1C1CCCCC1 (centres undefined)	-1.4	0.0	2.9	3.9	35.9*	2.1
COc1ccc(-n2c(SCC(N)=O)nnc2-c2ccc(NS(=O)(=O)c3ccc(C)cc3)cc2)cc1	-2.8	9.7	3.3	0.4	6.8	-8.3
CC(C)c1ccc(C=NNC(=O)c2ccccc2Cl)cc1	nt	nt	3.8	nt	nt	nt
COc1ccc(OCC(=O)Nc2cc3oc4ccccc4c3cc2OC)cc1	-10.9	-2.8	-22.2	-9.1	-5.2	-8.9
CC(=O)Nc1ccc(C=NNC(=O)c2cc3ccccc3nc2C)cc1	nt	nt	4.1	nt	nt	nt
